Test results published in the RNAGym collection of RNA variant scans (doi:10.1126/science.aae0568).
Fewer inactive variants are shown than the library holds.

B1: tRNA (parent)
chain: GUUCCGUUGGCGUAAUGGUAACGCGUCUCCCUCCUAAGGAGAAGACUGCGGGUUCGAGUCCCGUACGGAACG

Variants of: B1
Test: yeast fitness relative to wild type (ratio to wild type); higher = fitter; tRNA-Arg(CCU), competitive growth, 37 C, YPD
Procedure, shortened: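 Variants of the tRNA-Arg(CCU) gene, chemically synthesised with a 3% per-site mutation rate at 69 sites, were placed at the native genomic locus in Saccharomyces cerevisiae. The pooled strains were competed in YPD at 37°C for 24 hours in six parallel replicates. Gene amplicons from the start population and from each end population were read by 100-nucleotide paired-end sequencing. Darwinian fitness relative to wild type came from changes in genotype frequencies; genotypes needed ≥ 100 starting reads, and estimates < 0.5 were set to 0.5.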

| Variant | yeast fitness |
| --- | --- |
| GUUCGGUUGGCGGAAUGGUAACGCGUCUUCCUCCUAAGGGGAAGACUGCGGGUUCGAGUUCCGUGCGGAACG | ≤ 0.5 |
| GUUCGGUUGGCGCAAUGGUACCGCGUCUCCCUCCUAAGGAGAAGACUGCGGGUUCGUGUCCCGUUCGCAACG | ≤ 0.5 |
| GUUCGGUUGGCGGAAUGGUAACGCGUGUCACUCCUAAGGAGAAGACUGCGGGUUCGAGUCCCGUACGGAACG | ≤ 0.5 |
| GUUCGGUCGGCGUAAUGGUAACGCGUCUCCCUCCUAAGGAAAAGACUGCGGGUUCGAGUCCCGUACGGAACG | ≤ 0.5 |
| GUUCGGUUGGCGUAAUGGUAACGCGACUCCCUCCUCAGGAGAAGACUGCGGGUUCGAGUCUCGUACGGAACG | ≤ 0.5 |
| GUUCGGUUGGCGUAAUGGUAACGCGUCUCCCACCUAAGGAGAAGACUGCGGGUUCGAGUCCCGUACGGAUCG | ≤ 0.5 |
| GUUCGGUAGGCGUAAUGGUAACGCGUCUCCCUCCUAAGGAGAAGACUGCGGGUUCGAGUCCCGUACGGAACG | 0.641 |
| GUUCGGUAGGCGUAAUGGUAACGCGUCUCCCUCCUAAGGAGCAGACUCCGGGUUCGAGUCCCGUACGGAACG | ≤ 0.5 |
| GUUCGGUUGGCGUAAUGGUAACGCAUCUCCCUCCUAAGGAGAAGACUGCGGGUUCGAGUCCCGUACGUAACG | 0.633 |
| GUUCGGUUGGCGUAAUGGUAACGCGUCUCCCUCCUAAGGAGAAAACUGCGGGUUCGAGUCCCGUACGGAACG | 1.02 |
| GUUCGGUUGGCGUAAUGGUAACGCGUCUCCCUCCUAAGGAGAAUACUGCGGGUUCGAGUCCCGUACGGAACG | 0.626 |
| GUUCGGUUGGCGUAAUGGUAACGCCUCUCCCUCCUAAGGAGAAGACUGCGGGUUCGAGUCCUGUACGGAACG | 0.721 |
| GUUCGGAUGGUGUAAUGGUAACGCGUCUCCCUCCUCAAGAGAACACUGCGGGUUCGAGUCCCGUACGGAACG | 0.589 |
| GUUCGGUUGGCGUAAUGGUAACGCGUCUCCCUCCUAAGGAGAAGACUACGGGUUCGAGUCCCGUACGGAUCG | 0.803 |
| GUUCGGUUGGCGUAAUGGUAACGCGCCUUCCUCCUAAGGAGAAGACUGCGGGUUCGAGUCCCGUACGGAACG | ≤ 0.5 |
| GUUCGGUUGGCGUAAUUGUAACGCGUCUCCCUCCUAAGGAGAAGUCUGCGGGUUCGAGUCCCGUACGCAACG | ≤ 0.5 |
| GUUCGGGUGGCGUAAUGGUAACCCGUCUCCUUCCUAAGGAGAAGACUGUGGGUUCGAGUCCCGUACGGAACG | ≤ 0.5 |
| GUUCGGCUGGCGUAAUGGUAACACGUCUCCCUCCUAAGGAGAAGACUGCGGGUUCGAGUCCCGUACGGAACG | ≤ 0.5 |
| GUUCGGUUGGCGUAAUGGUAACGCGUCCCCCUCCAAAGGAGAAGACUGCGGGUUCGAGUCCCGUACGGAACG | 0.545 |
| GUUCGGUUGGCGAAAUGGUAAGGCGUCUGCCUCCUAAGGUGAAGACUGCGGGUCCGAGUCGCGUACAGAACG | ≤ 0.5 |
| GUUCGGUUGGCGUAAUGGGAAUGCGUCUCCCUCCUAAGGAGAGGACUGGGGGUUCGAGUCCCGUACGGAACG | ≤ 0.5 |
| GUUCGGCUGGCGUAAUGGUAACGCGUCUCCCUCCUCAGGAGAAGACUGCGGGUUCGUGUCACGUAGGGAACG | ≤ 0.5 |
| GUUCGGUUGGCGUAACGGUAACGCGUCUCCUUCCUAAGGAGAAGACUGCGGGUUCGAGUCCCGUACGGAACG | 0.627 |
| GUUCGGUGGGCGUAAUGGUAACGCGUCUCCCUCCUAAGGAGAAGACUGCGGGUUCGAGUCCCAUACGGAACG | ≤ 0.5 |
| GUUCGGUUGGCGUAAUGGUAACACGUCUCCGUCCUAAGGAGAAGACUGCGGGUUCGAGUCCCGUACGGAACG | ≤ 0.5 |

| Variant | yeast fitness |
| --- | --- |
| GUUCGGUUGGCGUAAUGGUAACGCGUCACCCUCCUAAGGAGAAGACUGCGGGUUGGAGUCCCGUACGGAACG | ≤ 0.5 |
| GUUCGGUUGGCGUAAUCGUAACGCGUCUCCCUCCUAAGGAGAAGACUGCGGGUUCGACCCCCGUACGGAACG | 0.57 |
| GUUCGGUUGGCGUAAUAGUAACGCGCCUCCCUCCUAAGGAGAAGACUGCGGGUUCGAGUCCCGUACGGAACG | ≤ 0.5 |
| GUUCGGUUGGCGUAAUGGUAACGCGUCUCCCUCCUAAGGAGAAGACUGCGCGUUGGUGUCCCGUAUGGAACG | ≤ 0.5 |
| GUUCGGUUGGCGUAAUGGUAACGCGUCUCCCUCCUAACGAGAAGACUGCGGGUUCGAGUCCCGUACGGAACG | 0.565 |
| GUUCGGCUGGGGUAAUGGUAACCCGCUUCCCUCCUAAGGAGUAGACUGCGGGUUCGAGUCCCGUACGGAACG | ≤ 0.5 |
| GUUCGGUUGGCGUAAUGGUAACGCAUCUCCCUCCUAAGGAGAAGACUGCGGGUGUGAGUCCCGUACGGACCG | ≤ 0.5 |
| GUUCGGUUGGCGUAAUGGUAACGCGUCUCCCUCCUAAGGAGAAGACUCUGGGUGCGAGUCCCGUGAGGAACG | ≤ 0.5 |
| GUUCGGUUGGCGUAAUGGUAACGCGUCUCCCUCCUAAGGAGAAGACUGCGAGUUCGAGUCCCGUACGCAACG | ≤ 0.5 |
| GUUCGGUUGGCGUAAUAGUAAUGCGUCCCCCUCCUAAGGAGAAGAUUGCGGGUUCGAAUCCCGUACGGAACG | ≤ 0.5 |
| GUUCGGAUGGCGUAAUGGUAACGCGUCUCCCUCCUAAGGAGAAGACUGCGGGUUCGAGUCCCGUACGGAACG | 0.792 |
| GUUCGGGUGGCGUAAUGGUAACGCGUCUCCCUCCUAAGGAGAAGACUGCGGGUUCGAGUCCCGUACGGAACG | 0.564 |
| GUUCGGUUGGCGUAAUGAUAACGCAUCUCCCUCCUAAGGAGAAGACUGCGGGUUCGAGUCUCGUACGGGACG | 0.574 |
| GUUCGGUUGGCGUAAUCGUAACCCGUCUCCCUCCUAAGGAGAAGACUGCGGGUUCGAGUCCCGUACGGAACG | ≤ 0.5 |
| GUUCGGUAGGCGUAAUGGUAACGCGUCUCCCUCCUAAGGACAAGACUGCGGGUUCGAGUCCCAUACGGAACG | ≤ 0.5 |
| GUUCGGUUGGCGUAAUGGUAACGCAUCUCCCUCCUAAGGAGAAGAAUGCGGGUUCGAGUCCCGUACGGAACG | 0.651 |
| GUUCGGUUGGCGUAAUGGUAACGCGUCUCCCUCCUAAGGAGAAGACUGCGGGUUCGACUCCCGUACGGCACG | 0.794 |
| GUUCGGUUGGCGUAAUGGUAACGCGUCGCCCUCCUAACGAGAAGACUGCGGGUUCGAGUCCCGUACGGAACG | ≤ 0.5 |
| GUUCGGUUGGCGUAAUGGUAACGCGUCACCCUCCUAAGGCGAAGACUGCGGGUUCGAGUCCCGUACGGAACG | 0.581 |
| GUUCGGUUGGCGUAAUGGUAACGCGUCUCCCUCCUAAGGAGAAGACUGCGGGUUCGAGUCCCGUACUGAACG | 0.859 |
| GUUCGGCUGACGUAAUGGUAACGCGUCUGCCUCCUAAGGAGAAGACUGCGGGUUCGAGUCCCGUACGGAACG | ≤ 0.5 |
| GUUCGGUUGGCGUAAUGGUAACGCAUCUCCCUCCUAAGGAGAAGACUGCGGGUUCAAGUCCCGUACGGAACG | 0.803 |
| GUUCGGCUGGUGUAAUGGUAACGCAUCUCCCUCCUAAGGAGAAGACUGCGGGUUCGAGUCCCGUACGGAACG | ≤ 0.5 |
| GUUCGGUUGGCGUAAUGGUAACGCAUCUCCCUCCUAAGGAGAAGACUGCGGGUUCGAGUCCCGUGCGGAACG | 0.763 |
| GUUCGGUUGGCGUAAUGGUAACGCGUCUCCCUCCUAAGGAGAAGACUACGGGUUCGAGUCCCGUACGGAACG | 0.978 |

| Variant | yeast fitness |
| --- | --- |
| GUUCGGUUGGCGUAAUAGUAACGCGUCUCCCUCCUAAGGCGAAGACUGCGGGUUCGAGCCCCGUACGGAACG | 0.723 |
| GUUCGGUUGGCGUAAUGGUAACGCGUCUCCCUCCUAAGGAGAAGACUGCGAGUUCGAGUCCCGUACGGUACG | 0.528 |
| GUUCGGUUGGCGUAAUGGUAACGCGGCUCCCUCGUAAGGCGAAGAUUGCGGGUUCGAGUCCCGUACGGAACG | ≤ 0.5 |
| GUUCGGUUGGCGUAAUGGUAACGCGUCUCCCUCCUAAGGAGAAGACUGCGAGUUCGAGUCCGGUACGGAACG | ≤ 0.5 |
| GUUCGGUUGGCGUAAUGGUAACGCGUCUCCCUCCUAAGGAGAACACUGGGGGUUCGAGUCCCGUACGGAACG | 0.521 |
| GUUCGGUUGGCGUAAUCGUAACGCGUCUCCCUCCUAAGGAGAAGAUUGCAGGUUCGAGUCCCGUACGGAACG | ≤ 0.5 |
| GUUCGGUUGGCGGAAUGGUAACGCGUCUUCCUCCUAAGGGGAAGACUGCGGGUUCGAGUCCCGUACGAACCG | ≤ 0.5 |
| GUUCGGUUGGCGUAAUGGUAACGCGUCUCCCACCUAAGGAGAAGACUGCGGGUUCAAGUCCCGUACGGAACG | 0.634 |
| GUUCGGUUGGCGUAAUAAUAACGCGUCUCCCUCCUAAGGAGAAGACUGCGGGUUCGAGUCCCGUACGGAACG | 0.553 |
| GUUCGGUUGGCGUAAUGGUAACGCGUCUCCCUCCUAAGCAGAAGACUGCGGGUUCGAGUCCCGUACGGUACG | 0.538 |
| GUUCGGCUGGCGUAAUGGUAACGCGUCUCCCUCCUAAGGAGAAGACUGCGCGUUCGAGUCCCGUACGGAACG | 0.564 |
| GUUCGGUUGGCGUAAUGGUAACGCGCCUCCCUCGUAAGGAGAAGACUGCGGGUCCGAGUCCCGUACGGAACG | ≤ 0.5 |
| GUUCGGUUGGCGUAACGGUGACGCGUCUCCCUCCUAAGGAGAAGACUGCGGGUUCGAGUCCCGUACGGAUCG | ≤ 0.5 |
| GUUCGGUUGGCGUAAUGGUAACGCCUCUCCCUCCUAAGGAGAAGACUGCGGGUUCGAGUCCCGUACGGAACG | 1.06 |
| GUUCGGUUGGCGUAAUGGUAACGCAUCUCCCUCCUAAGGAGAAGACUGCGGGUUCGAGUCCCGUACGGAACG | 0.981 |
| GUUCGGUUGGCGUAAUGAUAACGCAUCUCCCUCCUAAGGAGGAGACUGCGGGUUCGAGUCCCGUACGGAACG | ≤ 0.5 |
| GUUCGGUUGGCGUAAUGGUAACGCGUCACCCUCGUAAGGAGAAGAAUGCGGGUUCGAGUCCCGUACGGAACG | ≤ 0.5 |
| GUUCGGUUGGCGUAAUCGUAACCCGUCUCCCUCCUAAGGAGAAGACUGCGGGUUCGCGUCCCGUACGGAACG | ≤ 0.5 |
| GUUCGGUUGGCGUAAUCGUAACGCGUCUCCCUCCUAAGGAGAAGACUGCGGGUUCGAGUCCCGUACGGAACG | 0.651 |
| GUUCGGUUGGCGUAAUGGUAACGCGUCUCCCUCCUAAGGAGAAGACUGCGCGUACGAGUCCCGUACGGUACG | 0.562 |
| GUUCGGUUGGCGUAAAGGGCACGCGUUUUUCUCCUAAGGAGAAGACUGCGGGUUCGAGUCCCGUACGGAGCG | ≤ 0.5 |
| GUUCGGUUGGCGUAAUAGUAACGCGCCUCCCUCCUAAGGAGAAGACUGCGGGUUCGAGUCCCGUACGGACCG | ≤ 0.5 |
| GUUCGGUGGGCGUAAUGGUCACGCGUCUCCCUCCUAAGGAGAAGACUGCGGGUUCGAGUCCCGUACGGAACG | ≤ 0.5 |
| GUUCGGUAGGCGUAGUGGUAACGCGUCUCCCUCCUAAGGACAAGACAGCGGGUUCGAGUCCCGUACGGAACG | ≤ 0.5 |
| GUUCGGUUGGCGCAAUGGUAAGUCGUCUGCCUCCUAAGGAGAAGCCUGCGGGUUCGAGUCCCGUACGCGACG | 0.531 |
